In ChEMBL document CHEMBL1122036, “Use of adenine nucleotide derivatives to assess the potential of exo-active-site-directed reagents as species- or isozyme-specific enzyme inactivators. 3. Synthesis of adenosine 5'-triphosphate derivatives with N6- or 8-substituents bearing iodoacetyl groups” (J Med Chem, 1982):

What was measured:
Rattus norvegicus [1] = species on record: Rattus norvegicus; test: Substrate property, maximum velocity relative to ADP (100) in rat kidney pyruvate kinase was determined; assay type: ADME, organism-based; conditions: in vivo
Procedure, shortened: (§1)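 Rat muscle, liver and kidney pyruvate kinase isozymes, isolated as before, with ADP analogues as substrate. Optical density change at 340 nm, 22-24 °C, 1 mL. Five or more substrate concentrations. Km and Vmax come from linear Lineweaver-Burk plots, with Vmax relative to ADP (100).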

Rattus norvegicus [2] = species on record: Rattus norvegicus; test: Substrate concentration for half maximum-velocity in rat kidney pyruvate kinase was determined; assay type: ADME, organism-based; conditions: in vivo; procedure, shortened: as §1
Rattus norvegicus [3] = species on record: Rattus norvegicus; test: Substrate concentration for half maximum-velocity in rat muscle pyruvate kinase was determined.; assay type: ADME, organism-based; conditions: in vivo; procedure, shortened: as §1
Rattus norvegicus [4] = species on record: Rattus norvegicus; test: Substrate property, maximum velocity relative to ADP (100) in rat liver pyruvate kinase was determined; assay type: ADME, organism-based; conditions: in vivo; procedure, shortened: as §1
Rattus norvegicus [5] = species on record: Rattus norvegicus; test: Substrate concentration for half maximum- reaction velocity in rat liver pyruvate kinase; assay type: ADME, organism-based; conditions: in vivo; procedure, shortened: as §1
Rattus norvegicus [6] = species on record: Rattus norvegicus; test: Substrate property, maximum velocity relative to ADP (100) in rat muscle pyruvate kinase was determined; assay type: ADME, organism-based; conditions: in vivo; procedure, shortened: as §1
Rattus norvegicus [7] = species on record: Rattus norvegicus; test: Maximum velocity in rat liver adenylate kinase II relative to ATP(=100); assay type: ADME, organism-based; conditions: in vivo
Procedure, shortened: (§2)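 Rat liver AK II and AK III, isolated as before. Optical density change at 340 nm followed at 22-24 °C in 1 mL. Five or more substrate concentrations; stocks contained equimolar MgCl2. Vmax comes from linear Lineweaver-Burk plots and is expressed relative to ATP (100).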

Rattus norvegicus [8] = species on record: Rattus norvegicus; test: Maximum velocity in rat liver adenylate kinase III relative to ATP(=100); assay type: ADME, organism-based; conditions: in vivo; procedure, shortened: as §2
[9] = biological target: Adenylate kinase 2, mitochondrial (Rattus norvegicus, UniProt P29410); test: Competitive inhibition of adenylate kinase II in rat liver with respect to ATP; assay type: tissue-based
Procedure, shortened: (§3)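 Rat liver adenylate kinase isozymes (AK II, AK III), isolated as before. Read as rate of change in optical density at 340 nm, 22-24 °C, 1 mL final volume. Five or more levels of ATP at each of two inhibitor levels, inhibitor at 1-5 times the inhibition constant. Ki taken from replots of inhibitor concentration vs Lineweaver-Burk slopes. Stocks contained equimolar MgCl2.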

[10] = biological target: GTP:AMP phosphotransferase AK3, mitochondrial (Rattus norvegicus, UniProt P29411); test: Competitive inhibition of adenylate kinase III in rat liver with respect to ATP; assay type: tissue-based; procedure, shortened: as §3
Chain of GTP:AMP phosphotransferase AK3, mitochondrial (P29411 whole entry): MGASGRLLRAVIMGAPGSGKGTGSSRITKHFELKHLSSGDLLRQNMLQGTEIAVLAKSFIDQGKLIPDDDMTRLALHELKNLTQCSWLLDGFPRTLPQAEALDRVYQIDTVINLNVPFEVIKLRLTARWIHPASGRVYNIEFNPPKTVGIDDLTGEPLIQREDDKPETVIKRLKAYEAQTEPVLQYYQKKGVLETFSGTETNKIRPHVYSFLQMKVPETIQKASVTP

[11] = Reaction velocity relative to ATP (=1) in yeast hexokinase was determined at 5 mM concentration.; assay type: ADME; conditions: 5000 µM
Rattus norvegicus [12] = species on record: Rattus norvegicus; test: Maximum velocity relative to ADP (100) in rat muscle pyruvate kinase was determined; assay type: ADME, organism-based; conditions: in vivo; procedure, shortened: as §1
[13] = Substrate property, maximum velocity relative to ADP (100) in rat muscle pyruvate kinase was determined; conditions: in vitro

## CC(=O)N(C)CCCCN(C)c1ncnc2c1ncn2[C@@H]1O[C@H](COP(=O)(O)OP(=O)(O)O)[C@@H](O)[C@H]1O
Rattus norvegicus [1]
  Vmax: 18%
Rattus norvegicus [2]
  Km: 1700 µM
Rattus norvegicus [3]
  Km: 3600 µM
Rattus norvegicus [4]
  Vmax: 21%
Rattus norvegicus [5]
  Km: 700 µM
Rattus norvegicus [6]
  Vmax: 20%

## CC(=O)N(C)CCCCN(C)c1ncnc2c1ncn2[C@@H]1O[C@H](COP(=O)(O)OP(=O)(O)OP(=O)(O)O)[C@@H](O)[C@H]1O
Rattus norvegicus [7]
  Vmax: 0%
Rattus norvegicus [8]
  Vmax: 0%
[9]
  Ki: 1100 µM
[10]
  Ki: 900 µM

## CN(CCCCN(C)c1ncnc2c1ncn2[C@@H]1O[C@H](COP(=O)(O)OP(=O)(O)OP(=O)(O)O)[C@@H](O)[C@H]1O)C(=O)CCCNC(=O)CI
[11]
  Velocity relative to ATP: 1.2

## CN(CCCN(C)C(=O)CCCCNc1ncnc2c1ncn2[C@@H]1O[C@H](COP(=O)(O)OP(=O)(O)OP(=O)(O)O)[C@@H](O)[C@H]1O)C(=O)CCCCNC(=O)CI
[11]
  Velocity relative to ATP: 0.73

## Nc1ncnc2c1nc(NCCCCCCCCNC(=O)CI)n2[C@@H]1O[C@H](COP(=O)(O)OP(=O)(O)OP(=O)(O)O)[C@@H](O)[C@H]1O
[11]
  Velocity relative to ATP: 0.54

## CN(CCCN(C)C(=O)CCCCNc1ncnc2c1ncn2[C@@H]1O[C@H](COP(=O)(O)OP(=O)(O)O)[C@@H](O)[C@H]1O)C(=O)CCCCNC(=O)OCc1ccccc1
Rattus norvegicus [3]
  Km: 70 µM
Rattus norvegicus [12]
  Vmax: 1.5%

## CC(=O)NCCCCCCNc1nc2c(N)ncnc2n1[C@@H]1O[C@H](COP(=O)(O)OP(=O)(O)O)[C@@H](O)[C@H]1O
[13]
  Vmax: 0%
Rattus norvegicus [6]
  Vmax: 0%

## O=C(CI)NCCCCCCCCNc1ncnc2c1ncn2[C@@H]1O[C@H](COP(=O)(O)OP(=O)(O)OP(=O)(O)O)[C@@H](O)[C@H]1O
[11]
  Velocity relative to ATP: 1.8
